Measured values published in ChEMBL document CHEMBL1158578, “Phloroglucinols from the argentine ferns Elaphoglossum gayanum and E. piloselloides” (2010).

Key:
Assay type in all cases: functional
Biomphalaria peregrina [1] = test: Molluscicidal activity against Biomphalaria peregrina assessed as mortality at 10 ppm after 24 hrs
How it was run: (§1)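 Snails (Biomphalaria peregrina) exposed for 24 h to test samples at 50, 20, 10, 5 and 2.5 ppm, with 21 snails per concentration. Mortality was recorded as a percentage. LD50 and LD90 were calculated from the mortality data by probit analysis. CuSO4 at 10 ppm served as the positive control, alongside an untreated control.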

Biomphalaria peregrina [2] = test: Molluscicidal activity against Biomphalaria peregrina assessed as mortality at 5 ppm after 24 hrs; how it was run: as §1
Biomphalaria peregrina [3] = test: Molluscicidal activity against Biomphalaria peregrina assessed as mortality at 2.5 ppm after 24 hrs; how it was run: as §1
Biomphalaria peregrina [4] = test: Molluscicidal activity against Biomphalaria peregrina after 24 hrs; how it was run: as §1

SMILES: CCCC(=O)C1=C(O)C(C)(CC=C(C)C)C(O)=C(Cc2c(O)c(O)cc(OC)c2C(=O)CCC)C1=O (stereo not given) [ELAPHOPILOSIN D]
- Activity (Biomphalaria peregrina [1]): 81%
- Activity (Biomphalaria peregrina [2]): 24%
- Activity (Biomphalaria peregrina [3]): 10%
- LD90 (Biomphalaria peregrina [4]): 22.8 µM
- LC50 (Biomphalaria peregrina [4]; Biomphalaria peregrina, 24 h, read-out: LD50 (the source's name)): 14.4 µM
